# INS promoter act – TRM-6 insulin promoter activation | TRM-6 cells, insulin promoter eGFP reporter, imaging; plate-scaled: unstimulated 0, stimulated control 100 | activation, % at 2 µM | 0.81% of 130,000 active;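 active = activation at 2 µM above a set limit, confirmed on inspection of the cell images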;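 also: share of cells whose green reporter signal exceeds an intensity cutoff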
#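 Test system: human fetal islet-derived TRM-6 cells with tamoxifen-inducible insulin promoter–eGFP reporter; schedule: overnight tamoxifen, then two-day compound incubation at 37 °C; measured by: high-content imaging of fixed cells with Hoechst nuclear stain; evaluation: percent cells above green-intensity threshold, converted to percent activation versus plate controls; control set: stimulated and unstimulated wells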
# An asterisk follows results filed as active. The full list was thinned out, with hits kept by preference.
SMILES,INS promoter act
NS(=O)(=O)c1cc2c(cc1Cl)NC(C1C[C@H]3C=C[C@@H]1C3)NS2(=O)=O (stereo partly drawn),-9.1
CC(=O)c1c(C(C)=O)c(C)n(C2CCCCC2)c1C,3.4
COc1cccc(NC(=O)N(CCCN2CCOCC2)C(C)c2cc3ccccc3o2)c1 (stereo not drawn),-9.7
Cc1ccc(-c2nn(-c3cc(Cl)ccc3[N+](=O)[O-])c(=O)c3ccccc23)cc1,2.2
Nc1c(C(=O)Nc2ccc(S(=O)(=O)N3CCCC3)cc2)sc2nc3ccc(OC(F)(F)F)cc3cc12,231.0*
COc1ccc(C(=O)c2oc3ccccc3c2N)cc1,306.3
Cc1cccc(NC(=O)c2oc3c(c2C)C(=O)CC(C)(C)C3)n1,335.7
Cc1ccc(S(=O)(=O)NCC(c2cccnc2)N(C)C)cc1 (stereo not drawn),8.7
CCN(CC)CCn1c(OC)cc(=O)[nH]c1=O,500.0*
O=C1CCC(C(=O)N2CCC(CO)(Cc3ccc(Cl)cc3)CC2)=NN1,-7.7
Cc1ccc(S(=O)(=O)N2CCOCC2)cc1C(=O)Nc1c(C)n(C)n(-c2ccccc2)c1=O,8.3
COc1ccccc1NC(=O)CSc1nnc(-c2ccncc2)o1,-6.9
Cc1cccc(-n2ncc3c(N4CCOCC4)ncnc32)c1,2.4
CSc1cnc2c(N)nc(N(C)C)nc2n1,0.0
c1ccc(CN2CCOCC2)cc1,-8.6
CCOc1ccc(N=C(/C(C(=O)C(=O)N2CCOCC2)=C(\O)c2ccccc2)c2ccccc2)cc1,8.3
CCOc1ccc(CCNC(=O)COC(=O)c2ccco2)cc1OCC,0.0
FC(F)(F)c1cccc(-c2nnc(-c3ccccc3)c(N3CCOCC3)n2)c1,233.3*
COc1ccccc1/C=C/C=N/N1CCN(c2ccccn2)CC1,-3.4
CCC(C(=O)NCc1cccnc1)c1ccccc1 (stereo not drawn),440.0*
CC(NC(=O)C(=O)NCCC1=CCCCC1)c1ccccc1 (stereo not drawn),3.3
CC(=O)OCCSc1c(-c2ccccc2)c2cc(Cl)ccc2[nH]c1=O,5.9
Cc1ccnc(SCC(=O)c2ccc(Br)cc2)c1C#N,-61.1
CCCN(Cc1cc2cc(C)ccc2[nH]c1=O)C(=O)c1cccc(OC)c1,196.8*
O=C(Nc1ccc2c(c1)OCO2)N1CCCC1,0.0
SMILES,INS promoter act
CCOc1ccc(-c2nc(CSCC(=O)NC3CCCc4ccccc43)c(C)o2)cc1 (stereo not drawn),2.8
O=C(Nc1ccccc1N1CCOCC1)c1cccnc1,8.3
CC1CN(C(NC(=O)C(C)(C)C)C(Cl)(Cl)Cl)CC(C)O1 (stereo not drawn),-3.3
c1cncc(CNc2nc(N3CCOCC3)nc(N3CCOCC3)n2)c1,2.9
Cn1nnnc1SCC(=O)Nc1ccccn1,92.9*
Cc1ccc(Sc2ncccc2COC(=O)Nc2c(C)cccc2C)cc1,110.3
CCSc1ccccc1C(=O)NCc1ccco1,0.0
CSc1nc(Sc2ccc(Cl)cc2)c2ccccc2n1,-6.5
COc1ccc(NC(=O)c2sc3nc(Cc4ccccc4)cc(C(F)(F)F)c3c2N)cc1OC,4.6
O=C(OCCCCN1C(=O)c2ccccc2C1=O)c1ccc(Br)o1,-78.6
Cc1ccc(C)c(NC(=O)c2ccc[n+](Cc3ccc([N+](=O)[O-])cc3)c2)c1,233.3*
COC(=O)c1sc(NC(=O)Cc2cccs2)nc1C,-85.7
CCOC(=O)c1ccc(S(=O)(=O)N2CCN(C(=O)c3nn(C)c(=O)c4ccccc34)CC2)cc1,0.0
CC(=O)N1CCN2C(=O)C1CCCC(=O)c1cc(C)ccc12 (stereo not drawn),0.0
Cc1cccc(N=C2NC(=O)/C(=C/c3cccs3)S2)c1,0.0
CN(C)c1ccc(/C=N/n2c(COc3ccccc3)n[nH]c2=S)cc1,2.9
Cc1ccc(C(=O)COC(=O)CNC(=O)c2cccs2)cc1C,-4.3
O=C1c2ccccc2C(=O)N1CCC(=O)N1CCc2ccccc21,0.0
CC1CCN(S(=O)C23CC4CC(CC(C4)C2)C3)CC1 (stereo not drawn),4.8
CCOc1ccccc1OCC(=O)Nc1nnc(COC)s1,-8.6
CN1CC(=O)N(CCOc2ccccc2)C1=O,-3.7
COc1ccc(CN2C(=O)CN=C2Nc2cc(C)ccc2C)cc1,0.0
CCCCNC(=S)N1CCn2cccc2C1c1ccccc1 (stereo not drawn),0.0
CC(C)OC(=O)CN1C(=O)S/C(=C/c2ccc(N3CCCCC3)o2)C1=O,170.3*
COC(=O)c1cn(C(=O)c2ccc(C)c(C)c2)c2ccccc12,5.6
SMILES,INS promoter act
O=S1(=O)C=C(Sc2nnc(-c3ccccc3)o2)c2ccccc21,270.4*
FC(F)(F)C(F)(F)c1nnc2ccc(-n3ccnc3)nn12,0.0
O=C(c1ccco1)N1CCN(S(=O)(=O)c2cccs2)CC1,-76.7
CC(C)Cc1nc2ccccc2n1CCc1ccccc1,0.0
COc1cccc(-c2nn(C)c3sc(C(=O)NCc4ccc(C)o4)cc23)c1,-62.5
O=C(CC1NCCc2ccccc21)Nc1ccccc1 (stereo not drawn),7.3
Clc1ccccc1-c1nnc(-c2cccs2)o1,0.0
Cc1ccc2c(c1)N(CC(=O)NCc1cccs1)C(=O)C(C)O2 (stereo not drawn),-2.9
Cc1noc(C)c1CSc1nnc(C)c(=O)[nH]1,-78.4
Clc1ccc(-c2nnc(-c3ccccc3)o2)c(Cl)c1,115.4
O=S(=O)(NCc1csc(-c2cccnc2)n1)c1cccs1,50.0
Cc1ccc(C(=O)NCC(=O)NCC(=O)OCC(=O)c2cccs2)cc1,471.4*
CC1CC(C(F)(F)C(F)(F)F)n2nc(C(=O)O)cc2N1 (stereo not drawn),-1.8
COC(=O)c1cn(NC(=O)c2ccc([N+](=O)[O-])c(C)c2)c(=O)c2ccccc12,320.5*
CCOC(=O)c1sc2nc(C)c3c(c2c1N)CC(C)(C)OC3,-8.6
O=C(CCn1cnc2ccccc2c1=O)Nc1cccc(Cl)c1,9.1
Cc1ncoc1C(=O)Nc1nccs1,7.1
O=C(/C=C\Nc1ccccc1Br)c1ccc2c(c1)OCO2,-7.7
COc1cc(Cl)c(C)cc1NC(=O)CSc1ccc(NC(C)=O)cc1,6.7
Cn1cnnc1SCC(=O)NC1CCCCC1,0.0
COc1cccc(C(C(=O)NC2CCCCC2)N(C(=O)c2ccccn2)c2cccnc2)c1 (stereo not drawn),627.3*
COC(=O)C1=C(C)OC(N)=C(C#N)C1c1ccsc1 (stereo not drawn),368.8
O=C(c1ccc(-c2ccc([N+](=O)[O-])cc2)o1)N1CCCCC1,-6.9
CN(c1cccc(NC(=O)Cc2ccccc2)c1)S(C)(=O)=O,0.0
O=C(Nc1ccccc1N1CCOCC1)c1cc(-c2ccncc2)nc2ccccc12,235.7*
Cc1ccc(-c2cc(-c3nnc(SCC(=O)NC(C)C(C)C)n3N)c3ccccc3n2)cc1 (stereo not drawn),2.3
COc1ccc(NC(=O)NCc2ccco2)cc1OC,-5.3
CN(C)S(=O)(=O)c1ccc(NC(=O)CN2CCCc3ccccc32)cc1,383.3*
CCOc1cc(S(=O)(=O)Nc2ccccn2)ccc1F,464.3*

# Assay outcomes deposited in PubChem BioAssay by Columbia University Molecular Screening Center.
